For one data set, the target named is T1, Squalene synthase (Homo sapiens, UniProt P37268).
T1 sequence (P37268 whole entry): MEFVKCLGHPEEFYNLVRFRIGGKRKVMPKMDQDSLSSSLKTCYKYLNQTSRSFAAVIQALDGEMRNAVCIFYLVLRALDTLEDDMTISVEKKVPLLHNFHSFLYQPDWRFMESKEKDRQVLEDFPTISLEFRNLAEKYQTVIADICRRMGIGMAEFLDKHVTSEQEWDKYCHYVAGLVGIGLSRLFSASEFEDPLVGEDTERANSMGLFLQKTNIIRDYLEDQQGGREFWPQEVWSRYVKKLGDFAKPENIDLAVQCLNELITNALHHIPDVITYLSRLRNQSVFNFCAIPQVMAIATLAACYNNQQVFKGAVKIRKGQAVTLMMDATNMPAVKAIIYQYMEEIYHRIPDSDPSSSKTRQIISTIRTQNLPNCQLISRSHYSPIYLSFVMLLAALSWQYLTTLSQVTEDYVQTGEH
The experiment in a line: Inhibition of recombinant squalene synthase assessed as conversion of trans,trans-[1-3H]farnesyl pyrophosphate to [3H]squalene after 10 mins by liquid scintillation counting. In short, it runs like this: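 Recombinant SQS in 1 mM NADPH, 5 mM DTT, 10% PBS, 10 mM sodium fluoride and 0.5 mM MgCl₂, pH 7.5. Compounds were added from DMSO at defined concentrations. The reaction was started with farnesyl pyrophosphate plus 0.2 nM trans,trans-[1-³H]-farnesyl pyrophosphate, run 10 min at 37 °C, then extracted with chloroform/methanol. IC50 values are means of three experiments.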

The subject of data set [1] is Mus musculus. As to the kind of experiment: In vivo inhibition of squalene synthase in NMRI mouse assessed as inhibition of hepatic [14C]cholesterol biosynthesis at 3 mg/kg, po measured after 1 hr by liquid scintillation counting.
Data set [2] can be described thus: Stability in human liver microsomes assessed as compound remaining after 60 mins. It counts as ADME, Microsome. The following applies: read-out: Stability.
In data set [3] the test system is Mus musculus. The experiment in a line: In vivo inhibition of squalene synthase in NMRI mouse assessed as inhibition of hepatic [14C]cholesterol biosynthesis at 1 mg/kg, po measured after 1 hr by liquid scintillation counting.

Structures are written as SMILES.

By IC50 is commonly meant the concentration at which inhibition is half-maximal. `COc1cccc([C@@H]2O[C@@H](CC(=O)O)c3noc(C(C)C)c3-c3ccc(Cl)cc32)c1OC`: the IC50 on Squalene synthase came to 1420 nM.

As usually defined, the inhibition in vivo is the drop in the measured response relative to a control, in per cent. With `COc1cccc([C@H]2O[C@H](CC(=O)O)c3noc(C(C)C)c3-c3ccc(Cl)cc32)c1OC`, the inhibition in vivo at 3 mg/kg in the data set with Mus musculus [1] is 58%. The remaining at 1 h in data set [2] was 100%. In addition, on Squalene synthase, the half-maximal inhibitory concentration (IC50) was 56 nM.

For `COc1cccc([C@H]2O[C@H](CC(=O)N3CC[C@@H](O)C3)c3noc(C(C)C)c3-c3ccc(Cl)cc32)c1OC`, at Squalene synthase, the IC50 was 162 nM.

Take `COc1cccc([C@H]2O[C@H](CC(=O)N3CCC(CC(=O)O)CC3)c3noc(C(C)C)c3-c3ccc(Cl)cc32)c1OC`: the inhibition in vivo at 3 mg/kg in the data set with Mus musculus [1] was 80%. Also, the remaining at 1 h in data set [2] stood at 91%. Besides, the half-inhibitory concentration (IC50) at Squalene synthase is 131 nM.

In the case of `COc1cccc([C@H]2O[C@H](CC(=O)N3CCC(C(=O)O)CC3)c3noc(C(C)C)c3-c3ccc(Cl)cc32)c1OC`, the concentration for half-maximal inhibition (IC50) on Squalene synthase is 112 nM.

`COc1cccc([C@H]2O[C@H](CC(=O)O)C(=O)N(CC(C)(C)CO)c3ccc(Cl)cc32)c1OC`: on Squalene synthase, the IC50 was 223 nM.

Consider `COc1cccc([C@H]2O[C@H](CC(=O)N3CCC(CC(=O)O)CC3)C(=O)N(CC(C)(C)CO)c3ccc(Cl)cc32)c1OC`, for which the remaining at 1 h in data set [2] was 37%. On Squalene synthase, the IC50 is 260 nM.

Turning to `COc1cccc(C2OC(CC(=O)O)c3noc(C(C)C)c3-c3ccc(Cl)cc32)c1OC` (single isomer, unassigned; enantiomer 2), the IC50 on Squalene synthase was 5500 nM.

On to `COc1cccc(C2OC(CC(=O)O)c3noc(C(C)C)c3-c3ccc(Cl)cc32)c1OC` (single isomer, unassigned; enantiomer 3), for which the inhibition in vivo at 3 mg/kg in the data set on Mus musculus [1] stood at 31%. Besides, in data set [2], the remaining at 1 h was found to be 64%. On Squalene synthase, the IC50 came out at 169 nM.

For the compound `COc1cccc([C@H]2O[C@H](CC(=O)N3CCC(CC(=O)O)CC3)C(=O)N(CC(C)(C)COC(C)=O)c3ccc(Cl)cc32)c1OC` [LAPAQUISTAT ACETATE], the inhibition in vivo at 3 mg/kg in the data set on Mus musculus [1] was 73%. Also, the remaining at 1 h in data set [2] was 7%. Besides, the inhibition in vivo at 1 mg/kg with Mus musculus [3] came out at 59%. Also, at Squalene synthase, the IC50 is 213 nM.

Source of the values: ChEMBL document CHEMBL1777787, “Identification of 4H,6H-[2]benzoxepino[4,5-c][1,2]oxazoles as novel squalene synthase inhibitors” (Bioorg Med Chem Lett, 2011).
